Screens from PubChem BioAssay.
The list is not random: actives were taken first. Their share in the collection is about 3.8%.
V-ATPase pH: alters yeast V-ATPase proton transport; 350,000 tested, 0.37% active; AID 504577; response, % at 10 µM; S. cerevisiae, pHLuorin cytosolic pH fluorescence; in the data active = response mostly above about 7.3%, no sharp cut-off; inactive = mostly below about 5.4%; also: actives read high
rCAG binder: binds r(CAG) RNA repeats; r(CAG) RNA repeat, TO-PRO-1 dye displacement fluorescence; 370,000 tested, 1.3% active; inhibition, % at 3 µM;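 active = inhibition above the plate cutoff, the mean of all test compounds on that plate plus 3 SD, cut at about 35% in these data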;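 also: 0% = DMSO alone and 100% = 100 µM mitoxantrone as full dye displacement; higher means more dye released from RNA so lower well fluorescence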
B2AR ag: human beta-2 adrenergic receptor agonism by FAP. 340,000 tested, 0.43% active. P07550. response, % (no concentration beside the values). Am2.2-beta2AR cells, FAP receptor internalization, flow cytometry;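 active = response above a set limit, near 3 SD of response in nonfluorescent compounds, cut at about 42% in these data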
Target sequence (P07550 whole entry, looked up): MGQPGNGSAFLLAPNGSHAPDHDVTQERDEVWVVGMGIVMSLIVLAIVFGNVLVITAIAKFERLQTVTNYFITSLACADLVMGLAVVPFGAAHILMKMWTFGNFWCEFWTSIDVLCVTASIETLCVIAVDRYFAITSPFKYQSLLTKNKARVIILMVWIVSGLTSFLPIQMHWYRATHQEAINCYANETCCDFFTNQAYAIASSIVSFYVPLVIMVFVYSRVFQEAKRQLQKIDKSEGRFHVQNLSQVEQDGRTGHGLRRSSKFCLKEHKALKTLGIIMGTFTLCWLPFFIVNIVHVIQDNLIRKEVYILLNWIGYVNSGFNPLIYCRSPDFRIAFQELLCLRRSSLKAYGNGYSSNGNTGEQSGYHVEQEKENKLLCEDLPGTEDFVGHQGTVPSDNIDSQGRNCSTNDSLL
Granule exo inh: blocks lytic granule exocytosis | 360,000 tested, 0.66% active | AID 651702 | TALL-104 LAMP-1 surface exposure, flow cytometry; cells stimulated with thapsigargin and PMA | inhibition, % at 10 µM;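 active = inhibition above about 55%, limit read from the data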
MPTP block: inhibitors of mitochondrial permeability transition pore; isolated mouse mitochondria, Ca2+ swelling absorbance, 30 min; inhibition, % at 10 µM; 360,000 tested, 1.4% active;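 active = inhibition of 50% or more, scaled per plate between neutral and stimulator controls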;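 also: 0% = DMSO wells given calcium and 100% = 1 mM EGTA wells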
T cell modulator: T cell immune modulators affecting CD8 T cell-vesicle binding; 2C CD8+ T cell-vesicle binding, flow cytometry; active compounds read low; AID 2052; 330,000 tested, 0.068% active; response (vesicle binding), % at 7 µM;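 active = response, share of CD8 T cells binding vesicles, and their 90th percentile fluorescence all below set limits, cut at about 80% in these data, passing the limit was not always enough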;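 also: values below 100% mean blocked vesicle binding to the CD8+ T cells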
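System: murine 2C transgenic CD8+ T lymphocytes; also added: QL9-loaded Drosophila micro-vesicles; times: binding 1.5 h at 37 °C; measured by: flow cytometry, PE anti-B7-1 (FL2) versus Alexa647 anti-CD8 (FL8), PFA-fixed; control set: Peptide-free naked vesicles (low) and QL9 vesicles with 0.7% DMSO vehicle (high)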
rCAG binder conf: r(CAG) RNA repeat binding, confirmation; shares compounds with rCAG binder; inhibition, % at 3 µM; TO-PRO-1 dye displacement fluorescence; 4,300 tested, 70% active;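 active = inhibition above a per-plate cutoff, the mean inhibition of sample wells plus 3 SD, cut at about 35% in these data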;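 also: loss of TO-PRO-1 fluorescence as compound displaces dye from 1x1 AA loop RNA; 0% = DMSO only wells and 100% = 100 µM mitoxantrone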
DNA CAG counter: disrupts DNA CAG TO-PRO-1 complex, flagging rCAG hits; shares compounds with rCAG binder; 4,300 tested, 94% active; d(CAG) DNA oligo TO-PRO-1 dye displacement, fluorescence; inhibition, % at 3 µM;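 active = inhibition above its plate's cutoff, the mean test-well inhibition plus 3 SD, cut at about 4.8% in these data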;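 also: 0% = DNA dye mix with DMSO and 100% = 100 µM mitoxantrone; hits displace the dye from DNA and so lower well fluorescence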
* = called active by the depositor; i = inactive; . = not tested or not shown.

SMILES | V-ATPase pH | rCAG binder | B2AR ag | Granule exo inh | MPTP block | T cell modulator | rCAG binder conf | DNA CAG counter
CCCCC[C@@H]1C=C(C(=O)O)[C@H](c2ccc3c(c2)OCO3)N1S(=O)(=O)c1ccc(C)cc1 | -3 | 65* | -2 | -1 | 1 | 285 | 54* | 21*
CC(=O)Nc1ccc2[nH]c3ccccc3c2c1 | -1 | 2 | 2 | 0 | -1 | 153 | . | .
CCOC(=O)c1c(-c2ccccc2)csc1NC(=O)CCN1C(=O)c2ccccc2C1=O | 0 | 2 | -8 | 4 | 1 | 224 | . | .
O=C(Nc1ccc(F)c(Cl)c1)N1CCCC1 | -2 | -3 | 10 | -7 | 2 | 200 | . | .
CCc1nnc(NS(=O)(=O)c2ccc(NC(=S)NC(=O)c3ccccc3)cc2)s1 | -4 | 65* | -7 | 0 | -12 | 299 | 51* | 18*
Cc1noc(C)c1S(=O)(=O)Nc1ccc(C(=O)Nc2ccc(OC(F)(F)F)cc2)cc1 | 0 | 39* | 15 | -7 | 1 | 337 | 28 | 4.7*
COc1ccc2nc(C)cc(N/N=C/c3cccc(OC)c3O)c2c1 | 2 | 24 | 21 | 44 | 2 | 187 | . | .
COc1cc(OC)cc(-c2c(-c3cccs3)c3cc(Br)ccc3n2C)c1 | -2 | 40* | 3 | -1 | -1 | 240 | 10 | 9.3*
COC(=O)C1=C(C)N(Cc2ccccc2C(F)(F)F)C(=NCc2ccccc2)NC1c1cccc(F)c1 (stereo not drawn) | . | 4 | . | . | . | . | . | .
Cc1ccc(SCc2cc(=O)c3c(=O)n(-c4ccccc4)[nH]c3[nH]2)cc1 | 2 | 62* | -1 | 2 | -2 | 347 | 43* | 17*
COc1ccc(CNS(=O)(=O)CC2NCCc3ccccc32)cc1 (stereo not drawn) | . | -1 | . | . | . | . | . | .
CCCCOc1ccc(/C=C(\C(=O)O)c2ccc(S(=O)(=O)N3CCCC3)s2)cc1 | 3 | 67* | -3 | -3 | 0 | 386 | 66* | 28*
CCn1c(COc2ccc(C)cc2)nnc1SCC(=O)Nc1ccccc1-c1ccccc1 | . | 4 | . | . | . | . | . | .
COC(=O)c1sc(N2C(=O)C(O)=C(C(=O)c3ccc(C)o3)C2c2ccc(OC)c(OC)c2)nc1C (stereo not drawn) | 2 | 37* | 3 | 9 | -1 | 322 | 36* | 9.9*
COC(=O)[C@]12C[C@H](CC(=O)NCCCCc3ccccc3)C(=O)N(CCc3ccc(OC)c(OC)c3)C1=C[C@H](COCc1ccccc1)O[C@@H]2C | . | 8 | . | . | . | . | . | .
CCN(C[C@H]1[C@@H](c2ccc(C3=CCCC3)cc2)[C@H](CO)N1c1nc(C)c(C)s1)S(=O)(=O)c1ccccc1[N+](=O)[O-] | . | 14 | . | . | . | . | . | .
O=C(Nc1cccc(C(F)(F)F)c1)OCCCN1CCC2(CCC(c3ccccc3)CC2)C1=O (stereo not drawn) | . | 1 | . | . | . | . | . | .
COc1ccc(-n2c(O)c(/C=N/NS(=O)(=O)c3cc(C)ccc3C)c3ccccc3c2=O)cc1OC | -6 | 49* | -861 | -5 | 2 | 476 | 73* | 33*
O=S1(=O)c2ccc(N3CCSCC3)cc2Oc2ccccc2CN1Cc1cn(Cc2ccc(Cl)cc2)nn1 | . | 13 | . | . | . | . | . | .
CC1=CC2=NC(=O)/C(=C\c3cc(C)n(-c4ccc(F)cc4)c3C)C(=N)N2O1 | 5 | 2 | -10 | -10 | 1 | 211 | . | .
Cc1ccnc(NS(=O)(=O)c2ccc(NC(=O)c3cc(-c4ccccc4)nc4ccccc34)cc2)n1 | -2 | 45* | 2 | 0 | -1 | 236 | 56* | 16*
Cc1ccsc1S(=O)(=O)n1c(CN2CCOCC2)nc2ccccc21 | . | 3 | . | . | . | . | . | .
Cc1cccc(Cl)c1-n1nnnc1C1(C)CSCC(=O)N1Cc1ccc(F)cc1 (stereo not drawn) | . | 8 | . | . | . | . | . | .
O=C(NS(=O)(=O)c1ccc2ccc(S(=O)(=O)NCCSc3ccccc3)cc2c1)c1cccc2ccccc12 | . | 88* | . | -1 | -2 | . | 88* | 65*
CC(=O)c1ccc(NC(=O)Nc2sc(NS(=O)(=O)c3ccccc3)nc2C)cc1 | 2 | 38* | 3 | 2 | 0 | 258 | 22 | 8.2*
SMILES | V-ATPase pH | rCAG binder | B2AR ag | Granule exo inh | MPTP block | T cell modulator | rCAG binder conf | DNA CAG counter
COC(=O)C1CN(CCc2ccccc2)CCS(=O)(=O)N1Cc1ccc(C)cc1 (stereo not drawn) | . | 0 | . | . | . | . | . | .
COc1ccc(OCC(O)CNC(C)c2ccccc2)cc1 (stereo not drawn) | -1 | -2 | -9 | -10 | 0 | 14 | . | .
Cc1ccc(S(=O)(=O)N2[C@@H](c3ccc(Br)cc3)C(C(=O)O)=CC[C@H]2c2ccc(Cl)c(Cl)c2)cc1 | 1 | 87* | 4 | 5 | -2 | 310 | 82* | 52*
CC1CCCCC1NC(=O)COC(=O)c1c2c(nc3ccccc13)/C(=C/c1ccco1)CC2 (stereo not drawn) | -1 | 53* | -30 | -1 | 5 | 193 | 51* | 28*
Cc1cc(C)c2oc(C(=O)Nc3ccc(S(=O)(=O)Nc4nccs4)cc3)cc(=O)c2c1 | 1 | 68* | 3 | 1 | 6 | 48 | 64* | 29*
O=C(NCCCn1ccnc1)c1ccc(S(=O)(=O)N2CCCCCC2)cc1 | -4 | -7 | -2 | -1 | -3 | 220 | . | .
O=C(O)Cn1cc(/C=N/NC(=O)c2cc3cc(Br)ccc3o2)c2ccccc21 | -3 | 50* | -7 | 0 | 2 | 159 | 56* | 17*
CCOc1ccc(-n2c(SCC(=O)Nc3ccc4cn[nH]c4c3)nnc2-c2ccncc2)cc1 | . | 3 | . | . | . | . | . | .
COC1=C[C@H](C(=O)NCc2ccccn2)[C@H](C)[C@@H](c2ccccc2)CC1=O | . | 5 | . | . | . | . | . | .
Cc1cc2c(=Cc3ccc(N(C)C)cc3)c3ccccc3n2[n+]1C | -2 | 9 | -195 | 5 | 16 | . | . | .
Cc1cccc(NC(=O)C2CCN(c3nnc(-n4cccc4)s3)CC2)c1C | . | 9 | . | . | . | . | . | .
CCCCCN1CCCCC(NC(=O)Cc2ccccc2)C1=O (stereo not drawn) | . | 29 | . | . | . | . | . | .
COc1ccc(S(=O)(=O)/N=C2/NC(=O)/C(=C\c3cc(OC)c(OC)cc3[N+](=O)[O-])S2)cc1 | -3 | 75* | 0 | 0 | 3 | 268 | 63* | 23*
COc1cccc(C2CC=C(C(=O)O)CN2S(=O)(=O)c2ccc(C)cc2)c1 (stereo not drawn) | . | 10 | . | . | . | . | . | .
FC(F)(F)c1ccc(/C=N/n2c(COc3ccccc3)n[nH]c2=S)cc1 | -2 | 51* | 8 | -2 | 0 | 76 | 37* | 8.5*
COc1ccccc1NC(=O)c1ccccc1NS(=O)(=O)c1cccs1 | 0 | 37* | 20 | 12 | 13 | 396 | 27 | 5.3*
CCc1ccc(NS(=O)(=O)c2ccc(OC)c3ncccc23)cc1 | -1 | 6 | -21 | -6 | -1 | 320 | . | .
